Laboratory results taken from ChEMBL document CHEMBL4689842, “EUbOPEN Chemogenomics Library wave 1” (2021).
Several values for one entry are separate records, joined by “and”; a condition that tells them apart may be missing. Identical values can stand only once.

Test system: Fibroblast
Assay: Multiplex assay against human fibroblast
Assay type: toxicity, cell-based
Conditions: 10 µM, compound concentration 10 uM
Summary of the method: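 Hoechst33342, BioTracker Green Microtubule Cytoskeleton Dye, MitoTracker Red and Annexin V Alexa Fluor 680 were added to live cells at seeding, and imaging on a CQ1 microscope at 37°C and 5% CO2 followed compound addition. Gating by CellPathfinder machine learning separated cells into Hoechst high-intensity objects or normal cells, then normal cells into healthy, pyknosed or fragmented nuclei, then pyknosed cells into mitotic or apoptotic. Per cents of healthy-nucleus cells are reported for the tubulin, mitochondrial-mass and membrane-permeability phenotypes.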

Cn1nc(C(=O)NCc2ccc(C(=O)O)cc2)cc1-c1ccc2[nH]ccc2c1 [BI 4395]
Population Apoptotic (%) (12 h, replicate 1): 77% and 69%
Population Fragmented Nuclei (%) (12 h, replicate 1): 29% and 28%
Population Healthy Nuclei (%) (12 h, replicate 1): 57%
Population Hoechst High Intensity Objects (%) (12 h, replicate 1): 12% and 19%
Population Mitochondria Different-Phenotype (%) (12 h, replicate 1): 3% and 2%
Population Mitotic Cells (%) (12 h, replicate 1): 22% and 30%
Population Normal (%) (12 h, replicate 1): 87% and 80%
Population Pyknosed Nuclei (%) (12 h, replicate 1): 13% and 14%
Population Tubulin-Different-Phenotype (%) (12 h, replicate 1): 9% and 4%
Total Cell Count (12 h, replicate 1): 190 and 199
Population Apoptotic (%) (12 h, replicate 2): 42% and 100%
Population Fragmented Nuclei (%) (12 h, replicate 2): 43% and 54%
Population Healthy Nuclei (%) (12 h, replicate 2): 38% and 39%
Population Hoechst High Intensity Objects (%) (12 h, replicate 2): 29% and 49%
Population Membrane Permeable-Phenotype (%) (12 h, replicate 2): 26% and 9%
Population Mitochondria Different-Phenotype (%) (12 h, replicate 2): 13% and 0%
Population Normal (%) (12 h, replicate 2): 70% and 50%
Total Cell Count (12 h, replicate 2): 55 and 104
Population Apoptotic (%) (24 h, replicate 1): 71% and 69%
Population Fragmented Nuclei (%) (24 h, replicate 1): 29% and 27%
Population Healthy Nuclei (%) (24 h, replicate 1): 58% and 57%
Population Hoechst High Intensity Objects (%) (24 h, replicate 1): 12% and 17%
Population Membrane Permeable-Phenotype (%) (24 h, replicate 1): 9% and 5%
Population Mitochondria Different-Phenotype (%) (24 h, replicate 1): 2% and 0%
Population Mitotic Cells (%) (24 h, replicate 1): 28% and 30%
Population Normal (%) (24 h, replicate 1): 87% and 82%
Population Pyknosed Nuclei (%) (24 h, replicate 1): 14%
Population Tubulin-Different-Phenotype (%) (24 h, replicate 1): 7% and 4%
Total Cell Count (24 h, replicate 1): 202 and 211
Population Fragmented Nuclei (%) (24 h, replicate 2): 75% and 51%
Population Healthy Nuclei (%) (24 h, replicate 2): 25% and 37%
Population Hoechst High Intensity Objects (%) (24 h, replicate 2): 44% and 38%
Population Membrane Permeable-Phenotype (%) (24 h, replicate 2): 15%
Population Mitochondria Different-Phenotype (%) (24 h, replicate 2): 15% and 7%
Population Mitotic Cells (%) (24 h, replicate 2): 0%
Population Normal (%) (24 h, replicate 2): 55% and 61%
Population Pyknosed Nuclei (%) (24 h, replicate 2): 0% and 11%
Population Tubulin-Different-Phenotype (%) (24 h, replicate 2): 15% and 38%
Total Cell Count (24 h, replicate 2): 94 and 57
